Results published in PubChem BioAssay.
The source made the active and inactive calls.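 How the source made its calls, unless noted: active means fluorescence slope higher than the sample average by over 3 SD (cut at about -0.22 in these data, passing the limit was not always enough); inactive means the rest.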

How the values were obtained:
[1] = inhibitors of TNFa-induced NFkB p65 translocation, primary screen, imaging, HUVEC, MLSMR starter and 10KST1 sets (AID 438;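 active means inhibition above 20% together with a positive visual image hit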;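 further: compound added about 3h40 before a 20 min TNFalpha stimulation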;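 on inhibition: signal is the nuclear over cytoplasmic p65 intensity ratio per well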); conditions: HUVEC TNFa-induced p65 nuclear translocation; cell count: measured here: nuclei count (cytotoxicity indicator), at 2.08 µM; inhibition: at 2 µM, stronger effect = higher value, 0% TNFa-plus-vehicle, 100% no-TNFa wells
[2] = inhibitors of E-selectin induction by TNFa, primary screen, imaging, HUVEC, immunofluorescence, MLSMR starter and 10KST1 sets (AID 487;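 active means visually confirmed hit in the image check and inhibition above 20%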;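 on inhibition: signal is fraction of cell area covered by stained E-selectin grains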;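 on nuclei count: 100% = median nuclei count of all wells on the same plate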); conditions: HUVEC TNFalpha-induced E-selectin immunofluorescence imaging, at 2 µM; inhibition: stronger effect = higher value; nuclei count: measured here: cell number, toxicity
[3] = DUSP6 inhibitors restoring Erk phosphorylation by chemical complementation, primary imaging in DUSP6-transfected HeLa (AID 609;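 active means compounds giving at least 50% inhibition in the cell-based MKP-3 phosphatase rescue imaging test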;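 on inhibition: phospho-Erk level distribution per well compared with pooled transfected vehicle control wells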); conditions: HeLa MKP-3 transfected, phospho-Erk imaging KS statistic, at 10 µM, cells stimulated with TPA for 15 min
[4] = target: Dual specificity protein phosphatase 6 (Homo sapiens) (UniProt Q16828); assay: as above; conditions: HeLa MKP-3 transfected, phospho-Erk imaging KS statistic; at 10 µM; stronger effect = higher value; cells stimulated with TPA for 15 min
Dual specificity protein phosphatase 6 (Homo sapiens), sequence (Q16828 whole entry, looked up): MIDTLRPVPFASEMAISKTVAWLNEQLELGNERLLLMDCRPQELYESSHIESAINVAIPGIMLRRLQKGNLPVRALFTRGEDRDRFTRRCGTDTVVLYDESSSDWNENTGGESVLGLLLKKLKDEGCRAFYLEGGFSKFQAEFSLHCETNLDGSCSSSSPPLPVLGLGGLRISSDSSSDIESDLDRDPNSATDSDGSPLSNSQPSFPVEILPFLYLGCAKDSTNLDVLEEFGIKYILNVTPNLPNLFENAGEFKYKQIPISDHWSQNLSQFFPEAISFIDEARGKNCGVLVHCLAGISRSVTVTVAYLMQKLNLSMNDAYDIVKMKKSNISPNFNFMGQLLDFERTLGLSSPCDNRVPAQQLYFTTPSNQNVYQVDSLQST

[5] = target: Voltage-gated potassium channel subunit beta-2 (Rattus norvegicus) (UniProt P62483); assay: KvBeta enzyme negative modulators, primary screen, biochemical, NADPH fluorescence (AID 622); conditions: recombinant KvBeta, 4-cyanobenzaldehyde reduction, at 10 µM, stronger effect = higher value;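 further: slope of raw intensity against log time taken from 70 to 1610 s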
Voltage-gated potassium channel subunit beta-2 (Rattus norvegicus), sequence (P62483 whole entry, looked up): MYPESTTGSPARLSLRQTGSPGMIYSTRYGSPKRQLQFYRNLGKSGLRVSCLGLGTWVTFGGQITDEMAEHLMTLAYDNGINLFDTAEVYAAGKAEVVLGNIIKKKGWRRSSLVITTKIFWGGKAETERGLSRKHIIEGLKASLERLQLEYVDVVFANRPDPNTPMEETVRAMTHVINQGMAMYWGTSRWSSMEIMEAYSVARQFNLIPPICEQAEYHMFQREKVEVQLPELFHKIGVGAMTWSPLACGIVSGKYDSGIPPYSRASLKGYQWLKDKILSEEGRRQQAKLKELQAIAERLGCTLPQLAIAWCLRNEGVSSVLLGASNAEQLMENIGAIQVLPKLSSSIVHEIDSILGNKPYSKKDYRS

[6] = target: Voltage-gated potassium channel subunit beta-2 (Rattus norvegicus) (UniProt P62483); assay: KvBeta positive modulators, primary screen, biochemical, NADPH fluorescence (AID 623;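 active means NADPH fluorescence slope more negative than the mean of all samples by about 3 SD, 99.7% confidence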;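 further: fluorescence intensity change per second fitted from 20 to 320 s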); conditions: Recombinant KvBeta, NADPH fluorescence decrease slope, 10 min; at 10 µM; stronger effect = lower value
[7] = target: Alpha-2C adrenergic receptor (Homo sapiens) (UniProt P18825); assay: modulators of alpha2C/GIRK thallium flux, primary screen, cell-based, HEK293 alpha2C/GIRK1/2 (AID 624;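 active means fluorescence slope after compound addition differing from the mean of all screened samples at 99.7% confidence, in either direction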;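 further: slope of fluorescence ratio to pre-addition baseline per second over 15 to 24 s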); conditions: thallium flux BTC fluorescence, at 10 µM, actives lie on both sides
Alpha-2C adrenergic receptor (Homo sapiens), sequence (P18825 whole entry, looked up): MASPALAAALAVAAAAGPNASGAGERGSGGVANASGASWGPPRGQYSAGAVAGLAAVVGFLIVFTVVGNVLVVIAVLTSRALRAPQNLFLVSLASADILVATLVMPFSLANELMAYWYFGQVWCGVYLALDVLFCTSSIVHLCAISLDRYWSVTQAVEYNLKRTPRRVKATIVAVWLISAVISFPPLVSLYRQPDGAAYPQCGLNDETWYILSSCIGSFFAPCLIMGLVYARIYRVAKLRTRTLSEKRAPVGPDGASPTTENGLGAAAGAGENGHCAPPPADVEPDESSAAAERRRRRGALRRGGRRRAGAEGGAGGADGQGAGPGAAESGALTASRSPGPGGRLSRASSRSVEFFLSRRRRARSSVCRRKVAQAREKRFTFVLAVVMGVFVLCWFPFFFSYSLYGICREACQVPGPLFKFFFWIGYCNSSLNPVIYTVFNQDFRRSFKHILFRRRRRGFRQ

[8] = inhibitors of larval lipid processing in zebrafish, primary screen, whole organism, PED6 fluorescence, gall bladder and intestine (AID 686;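 active means a full or partial loss of lipid-probe fluorescence in the fish gall bladder, intestine or both, judged by eye; inactive means no fluorescence loss, or compound toxic to the fish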;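 further: larvae 5 to 7 days old with five fish per well; signal comes from phospholipase A2 cleavage of quenched PED6 carried via bile; overnight exposure to compound and PED6 before scoring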); conditions: Zebrafish larvae PED6 lipid processing, fluorescence scoring; screened at 20 µM (by protocol)
Outline: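 Also added: quenched phospholipase substrate PED6, 100 nM final, ingested by larvae; System: zebrafish larvae, 5-7 d; Quantity: 5 larvae per well; Compound: 20 µM single dose; Schedule: overnight compound and PED6 incubation; Read-out: visual per-well fluorescence inhibition score; Measured by: By-eye fluorescence microscopy; Medium: E3.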

[9] = inhibitors of Chlamydomonas gravitaxis, primary screen, whole organism, Chlamydomonas reinhardtii, WT vs cilia-less mutant, absorbance, 96-well (AID 463189;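 active means inhibition at or above 50% relative to wild type and mutant plate controls; inactive means inhibition below 50%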;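 further: 0% = wild type cc124 cells in DMSO and 100% = ciliumless bld1 mutant cells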); conditions: OD600 absorbance, 2 days, at 10 µM, stronger effect = higher value
[10] = measured here: cell density z-score
[11] = measured here: nuclear c-Myc green intensity z-score
[12] = measured here: nuclear pErk red intensity z-score, stronger effect = higher value

Row | SMILES | cell count [1] | inhibition [1] | inhibition [2] | nuclei count [2] | z-score [3, 10] | z-score [3, 11] | z-score [3, 12] | inhibition [4] | fluorescence slope [5] | NADPH fluorescence slope [6] | slope [7] | outcome [8] | inhibition [9]
1 | COc1ccc(/C(O)=C2/C(=O)C(=O)N(CCCN(C)C)C2c2cccc(Cl)c2)cc1OC (stereo not drawn) | 382 | -1.1% (inactive) | -135% (inactive) | 155% | -1.5 | 0.328 | 0.495 | 3.66% (inactive) | -0.393 (inactive) | -5.4e-05 (inactive) | 0.00697 (inactive) | inactive | 0.268% (inactive)
2 | Cc1ccccc1OCC(O)Cn1c(N2CCN(c3ccccc3)CC2)nc2c1c(=O)[nH]c(=O)n2C (stereo not drawn) | 519 | -0.6% (inactive) | -227% (inactive) | 134% | -0.379 | -1.18 | 0.818 | 8.76% (inactive) | -0.537 (inactive) | -3.2e-05 (inactive) | 0.00634 (inactive) | inactive | 22.7% (inactive)
3 | COc1cc(C2CC(C(F)(F)F)n3ncc(C(=O)O)c3N2)cc(OC)c1OC (stereo not drawn) | 515 | -6.9% (inactive) | 18.3% (inactive) | 119% | -0.754 | 0.674 | 1.11 | -2.07% (inactive) | -0.517 (inactive) | -9.9e-05 (inactive) | 0.0046 (inactive) | inactive | -0.326% (inactive)
4 | Fc1ccc2[nH]c3c(N4CCN(C5CCCCC5)CC4)ncnc3c2c1 | 501 | -4.2% (inactive) | -68.6% (inactive) | 153% | -1.35 | 0.234 | 1.42 | -6.48% (inactive) | -0.152 (inactive) | -1.9e-06 (inactive) | 0.00383 (inactive) | inactive | 128% (active)
5 | CN(C)c1nc2n(c(=S)n1)CCS2 | 604 | -3.2% (inactive) | -204% (inactive) | 109% | -0.355 | -0.0746 | 0.173 | 16.1% (inactive) | -0.409 (inactive) | -2e-05 (inactive) | 0.00562 (inactive) | inactive | -16.2% (inactive)
6 | CC1(C)CC(=O)C(CCCN2C(=O)c3ccccc3C2=O)C(=O)C1 | 527 | 0.1% (inactive) | 10.1% (inactive) | 93.2% | -0.253 | 0.312 | -1.11 | -5.26% (inactive) | -0.379 (inactive) | -1.5e-05 (inactive) | 0.00431 (inactive) | inactive | 18% (inactive)
7 | N#CC1=C(SCC(=O)c2ccc(Cl)cc2)NC2=C(C(=O)CCC2)C1c1ccco1 (stereo not drawn) | 362 | -6.1% (inactive) | -118% (inactive) | 147% | 1.13 | -0.168 | -0.867 | 9.42% (inactive) | -0.422 (inactive) | -0.000127 (inactive) | 0.00564 (inactive) | active; weak signal in gallbladder and intestine | 13.1% (inactive)
8 | COCc1cc(C)nc(N)c1C#N | 606 | 5.8% (inactive) | -20.1% (inactive) | 136% | 0.714 | -1.4 | 1.43 | 16.1% (inactive) | -0.219 (inactive) | 9.7e-06 (inactive) | 0.00554 (inactive) | inactive | -2% (inactive)
9 | Cc1cccc(N)c1SC1CCCCC1O (stereo not drawn) | 420 | -5.2% (inactive) | -79.6% (inactive) | 131% | 0.781 | -1.44 | -1.09 | 23.9% (inactive) | -0.46 (inactive) | -2.2e-05 (inactive) | 0.00629 (inactive) | inactive | 15% (inactive)
10 | COc1cc(-n2c3nc4ccccc4nc3c3c(=O)n(Cc4ccco4)cnc32)cc(OC)c1OC | 308 | -15.2% (inactive) | -111% (inactive) | 168% | -1.73 | 0.447 | 0.876 | -3.5% (inactive) | -0.417 (inactive) | -0.000139 (inactive) | 0.00442 (inactive) | inactive | 3.2% (inactive)
11 | CC1=C(C(=O)Nc2ccccc2)C(c2ccncc2)C(C#N)=C(SCC(=O)NC(C)C)N1 (stereo not drawn) | 532 | -8.3% (inactive) | -82.1% (inactive) | 162% | -0.265 | 0.666 | 0.309 | -1.12% (inactive) | -0.309 (inactive) | 3.2e-06 (inactive) | 0.00489 (inactive) | inactive | 5.12% (inactive)
12 | CC1CN(C2CCN(C(=O)c3ccccc3Cl)CC2)CC(C)O1 (stereo not drawn) | 445 | -0.2% (inactive) | -214% (inactive) | 151% | -0.321 | -1.49 | -0.453 | -5.62% (inactive) | -0.348 (inactive) | -1.1e-05 (inactive) | 0.00459 (inactive) | inactive | 0.742% (inactive)
13 | CCCCNC(=O)c1cc2n(n1)C(C(F)(F)F)CC(c1ccccc1)N2 (stereo not drawn) | 519 | -6.4% (inactive) | -41.1% (inactive) | 107% | -0.754 | -0.242 | 0.464 | 1.75% (inactive) | -0.529 (inactive) | -5.9e-05 (inactive) | 0.00405 (inactive) | inactive | -3.15% (inactive)
14 | N#Cc1c(N)nc(SCC(=O)NCCc2ccccc2)c(C#N)c1-c1cccs1 | 441 | 3.4% (inactive) | 19.3% (inactive) | 62.6% | -1.05 | -0.516 | 1.34 | 7.83% (inactive) | -0.418 (inactive) | -1.6e-05 (inactive) | 0.00734 (inactive) | inactive | -7.92% (inactive)
15 | CCCCC1CC1C(=O)Nc1ccc(OC)c(OC)c1 (stereo not drawn) | 421 | -0.9% (inactive) | -42.1% (inactive) | 190% | -1.27 | -0.533 | 0.586 | -8.95% (inactive) | -0.39 (inactive) | -2.3e-05 (inactive) | 0.00756 (inactive) | inactive | 22% (inactive)
16 | CCCc1[nH]nc2c1C(c1cccc(OC)c1)C(C#N)=C(N)O2 (stereo not drawn) | 653 | -18% (inactive) | 32.3% (inactive) | 178% | -0.436 | -0.724 | 0.801 | 1.04% (inactive) | -0.401 (inactive) | -5.6e-05 (inactive) | 0.00438 (inactive) | inactive | 11.7% (inactive)
17 | COc1cc(-c2nn3c(COc4ccccc4)nnc3s2)cc(OC)c1OC | 497 | -2.1% (inactive) | -95% (inactive) | 105% | -0.725 | 2.38 | 0.000132 | -4.27% (inactive) | -0.417 (inactive) | -1.5e-06 (inactive) | 0.00817 (inactive) | inactive | -11% (inactive)
18 | O=C(Cc1cscn1)c1ccc(O)cc1O | 564 | -6% (inactive) | -143% (inactive) | 147% | 1.34 | -0.975 | -0.882 | 11.9% (inactive) | -0.544 (inactive) | -5.6e-05 (inactive) | 0.00473 (inactive) | inactive | 8.71% (inactive)
19 | CC(=O)c1c(N)nc2n(c1=O)CCCCC2 | 354 | -4.7% (inactive) | -5.5% (inactive) | 162% | 0.366 | 0.179 | 0.934 | 9.42% (inactive) | -0.392 (inactive) | -0.000138 (inactive) | 0.0044 (inactive) | inactive | 24.2% (inactive)
20 | Cc1cc(C)c(C#N)c(SCC(=O)N2CCN(Cc3ccccc3)CC2)n1 | 660 | -29% (inactive) | -68.1% (inactive) | 173% | -1.99 | 0.41 | 1.64 | -7.28% (inactive) | -0.419 (inactive) | -3.2e-05 (inactive) | 0.00644 (inactive) | inactive | 8.58% (inactive)
21 | CCC(C)Nc1nc(-c2cccc(OC)c2O)nc2ccccc12 (stereo not drawn) | 570 | 3.5% (inactive) | -68.3% (inactive) | 152% | -0.862 | -0.242 | 1.22 | 1.6e-07% (inactive) | -0.394 (inactive) | -5e-05 (inactive) | 0.00426 (inactive) | inactive | 65.6% (active)
